Experimental data published in ChEMBL document CHEMBL2331513, “Trisubstituted Sulfonamides: a New Chemotype for Development of Potent and Selective CB2 Receptor Inverse Agonists” (ACS Med Chem Lett, 2013).
pEC50, pKi: −log10 of the molar value. Activity calls are given as the source filed them. The rule behind the calls is not given here.

Legend:
Homo sapiens = organism: Homo sapiens; assay: Selectivity ratio of Ki for human CB1 receptor to Ki for human CB2 receptor
Outline: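 Ki at CB1 and CB2 each determined by [3H]CP-55,940 competition binding; selectivity index computed as Ki(CB1)/Ki(CB2).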

Cannabinoid receptor 2 [1] = molecular target: T1, Cannabinoid receptor 2 (Homo sapiens, UniProt P34972); assay: Displacement of [3H]CP-55940 from human CB2 receptor expressed in CHO cell membranes after 1 hr by scintillation counting analysis
Cannabinoid receptor 1 = Cannabinoid receptor 1 (Homo sapiens, UniProt P21554); assay: biochemical; assay type: cell-based, CHO
Cannabinoid receptor 2 [2] = molecular target: T1, Cannabinoid receptor 2; assay: Binding affinity to CB2 receptor (unknown origin)
Outline: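 Radioligand competition binding at CB2 using [3H]CP-55,940 as the labelled ligand; Ki derived from displacement; means ± SEM of at least three experiments, each run in duplicate.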

[3] = Inhibition of RANKL/MCSF-induced osteoclastogenesis in C57BL/6 mouse BM-MNC at 5 uM after 7 days by TRAP staining-based inverted microscopic analysis relative to control; assay type: functional; set-up: scale not given: the % may be the effect or the level left
Outline: (§1)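 Osteoclast formation assay using mouse bone marrow mononuclear cells stimulated with mouse RANKL plus M-CSF. Compounds were tested at 0.1, 1 and 5 μM, and inhibition was calculated relative to vehicle control. All experiments were run in triplicate and reported as mean ± standard deviation.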

[4] = Inhibition of RANKL/MCSF-induced osteoclastogenesis in C57BL/6 mouse BM-MNC at 0.1 uM after 7 days by TRAP staining-based inverted microscopic analysis relative to control; assay type: functional; set-up: scale not given: the % may be the effect or the level left; outline: as §1
Cannabinoid receptor 2 [5] = molecular target: T1, Cannabinoid receptor 2; assay: Inverse agonist activity at human CB2 receptor expressed in CHO cell membranes assessed as inhibition of forskolin-stimulated cAMP production after 45 mins by TR-FRET assay; assay type: functional, cell-based
Outline: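 Functional cAMP readout by LANCE signal in CHO cells stably transfected with human CB2, tested across a concentration range; EC50 from concentration–response; means ± SEM of one representative experiment of two or more, run in duplicate or triplicate.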

PBMC = assay: Cytotoxicity against human PBMC at 5 uM after 72 hrs by trypan blue assay; assay type: cell-based
[6] = Inhibition of RANKL/MCSF-induced osteoclastogenesis in C57BL/6 mouse BM-MNC at 1 uM after 7 days by TRAP staining-based inverted microscopic analysis relative to control; assay type: functional; set-up: scale not given: the % may be the effect or the level left; outline: as §1
Mus musculus = organism: Mus musculus; assay: Inhibition of RANKL/MCSF-induced osteoclastogenesis in C57BL/6 mouse BM-MNC after 7 days by TRAP staining-based inverted microscopic analysis; assay type: functional
Outline: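 Mouse bone marrow mononuclear cells driven to osteoclasts with mouse RANKL plus M-CSF, compound or vehicle control added; osteoclast formation scored; triplicate, means ± SD.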

Chain of Cannabinoid receptor 1 (P21554 whole entry): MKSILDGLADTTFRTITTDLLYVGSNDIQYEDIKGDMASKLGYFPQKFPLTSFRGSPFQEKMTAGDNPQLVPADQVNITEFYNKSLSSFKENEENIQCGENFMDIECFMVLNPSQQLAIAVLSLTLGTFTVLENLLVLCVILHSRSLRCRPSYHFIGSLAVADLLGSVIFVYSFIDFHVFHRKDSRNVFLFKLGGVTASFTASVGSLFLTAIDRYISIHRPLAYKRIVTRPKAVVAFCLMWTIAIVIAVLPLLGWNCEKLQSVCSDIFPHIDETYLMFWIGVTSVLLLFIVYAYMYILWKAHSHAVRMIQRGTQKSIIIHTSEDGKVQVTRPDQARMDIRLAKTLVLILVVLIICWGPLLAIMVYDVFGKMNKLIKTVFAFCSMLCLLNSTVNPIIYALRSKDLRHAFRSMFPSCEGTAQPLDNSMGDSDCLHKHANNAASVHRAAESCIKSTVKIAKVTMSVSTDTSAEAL
T1 sequence (P34972 whole entry): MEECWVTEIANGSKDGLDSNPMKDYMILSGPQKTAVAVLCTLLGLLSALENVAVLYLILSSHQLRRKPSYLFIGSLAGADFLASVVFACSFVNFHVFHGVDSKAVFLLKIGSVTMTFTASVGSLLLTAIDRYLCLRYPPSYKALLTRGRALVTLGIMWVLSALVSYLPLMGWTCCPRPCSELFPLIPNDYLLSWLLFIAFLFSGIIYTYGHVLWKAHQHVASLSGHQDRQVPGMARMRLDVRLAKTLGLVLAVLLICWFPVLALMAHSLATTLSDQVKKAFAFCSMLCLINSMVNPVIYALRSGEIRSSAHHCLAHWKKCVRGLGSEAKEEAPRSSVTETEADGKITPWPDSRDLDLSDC

SMILES: Cc1ccc(S(=O)(=O)N(Cc2ccccc2)Cc2ccc(N3CCCCC3)cc2)cc1
- Ratio Ki (Homo sapiens): 28
- pKi (Cannabinoid receptor 2 [1]): 7.36
- pKi (Cannabinoid receptor 1): 5.89

SMILES: CCOc1ccc(CN(Cc2ccccc2)S(=O)(=O)c2ccc(C)cc2)cc1
- pKi (Cannabinoid receptor 2 [1]): 6.64

SMILES: CCCc1ccc(CN(Cc2ccccc2)S(=O)(=O)c2ccc(C)cc2)cc1
- pKi (Cannabinoid receptor 2 [1]): 6.89

SMILES: Cc1ccc(S(=O)(=O)N(CCc2ccccc2)Cc2ccccc2)cc1
- pKi (Cannabinoid receptor 2 [2]): 6.12

SMILES: CCN(CC)c1ccc(CN(Cc2ccccc2)Cc2ccccc2)cc1
- pKi (Cannabinoid receptor 2 [1]): 6.82

SMILES: CCN(CC)c1ccc(CN(CCc2ccccc2)S(=O)(=O)c2ccc(C)cc2)cc1
- pKi (Cannabinoid receptor 2 [1]): 6.92

SMILES: Cc1ccc(S(=O)(=O)N(Cc2ccc(N3CCCCC3)cc2)c2ccccc2)cc1
- pKi (Cannabinoid receptor 2 [1]): 6.51

SMILES: CCN(CC)c1ccc(CN(c2ccccc2)S(=O)(=O)c2ccc(C)cc2)cc1
- Activity [3]: 99.7%
- Ratio Ki (Homo sapiens): 15
- Activity [4]: 55%
- pEC50 (Cannabinoid receptor 2 [5]): 8.09
- pKi (Cannabinoid receptor 2 [1]): 8.26
- Activity (PBMC): Non-toxic
- pKi (Cannabinoid receptor 1): 7.09
- Activity [6]: 83%

SMILES: CCN(CC)c1ccc(CN(c2ncc(C)s2)S(=O)(=O)c2ccc(OC)cc2)cc1
- Activity (Mus musculus): Active
- Ratio Ki (Homo sapiens): 120
- pEC50 (Cannabinoid receptor 2 [5]): 7.14
- pKi (Cannabinoid receptor 2 [1]): 8.40
- pKi (Cannabinoid receptor 1): 6.22

SMILES: CCN(CC)c1ccc(CN(Cc2ccccc2)S(=O)(=O)c2ccc3ccccc3c2)cc1
- pKi (Cannabinoid receptor 2 [1]): 6.72

SMILES: COc1ccc(S(=O)(=O)N(Cc2ccc(N3CCCCC3)cc2)c2ccccc2)cc1
- Ratio Ki (Homo sapiens): 18
- pEC50 (Cannabinoid receptor 2 [5]): 7.31
- pKi (Cannabinoid receptor 2 [1]): 7.49
- pKi (Cannabinoid receptor 1): 6.23

SMILES: Cc1ccc(S(=O)(=O)N(Cc2ccccc2)Cc2ccc(C(C)C)cc2)cc1
- pKi (Cannabinoid receptor 2 [1]): 6.64

SMILES: CCN(CC)c1ccc(CN(Cc2ccc(N(CC)CC)cc2)S(=O)(=O)c2ccc(C)cc2)cc1
- pKi (Cannabinoid receptor 2 [1]): 6.27

SMILES: CCN(CC)c1ccc(CN(c2ccccc2)S(=O)(=O)c2ccc(C(C)C)cc2)cc1
- Ratio Ki (Homo sapiens): 66
- pKi (Cannabinoid receptor 2 [1]): 7.52
- pKi (Cannabinoid receptor 1): 5.70

SMILES: CCN(CC)c1ccc(CN(Cc2ccccc2)S(=O)(=O)c2ccc(C(C)C)cc2)cc1
- Ratio Ki (Homo sapiens): 7
- pKi (Cannabinoid receptor 2 [1]): 7.15
- pKi (Cannabinoid receptor 1): 6.28

SMILES: CCN(CC)c1ccc(CN(Cc2ccccc2)S(=O)(=O)c2ccc(Cl)cc2)cc1
- Ratio Ki (Homo sapiens): 6
- pKi (Cannabinoid receptor 2 [1]): 7.14
- pKi (Cannabinoid receptor 1): 6.37

SMILES: CCN(CC)c1ccc(CN(Cc2ccccc2)S(=O)(=O)Cc2ccccc2)cc1
- pKi (Cannabinoid receptor 2 [1]): 6.58

SMILES: CCN(CC)c1ccc(CN(Cc2ccc(F)cc2)S(=O)(=O)c2ccc(C)cc2)cc1
- Ratio Ki (Homo sapiens): 20
- pKi (Cannabinoid receptor 2 [1]): 6.92
- pKi (Cannabinoid receptor 1): 5.65

SMILES: CCN(CC)c1ccc(CN(c2ncc(C)s2)S(=O)(=O)c2ccc(C)cc2)cc1
- Ratio Ki (Homo sapiens): 24
- pKi (Cannabinoid receptor 2 [1]): 7.85
- pKi (Cannabinoid receptor 1): 6.47

SMILES: O=S(=O)(c1ccc(Cl)cc1)N(Cc1ccc(N2CCCCC2)cc1)c1ccccc1
- pKi (Cannabinoid receptor 2 [1]): 6.85

SMILES: CCN(CC)c1ccc(CN(Cc2cccs2)S(=O)(=O)c2ccc(C)cc2)cc1
- Ratio Ki (Homo sapiens): 44
- pKi (Cannabinoid receptor 2 [1]): 7.85
- pKi (Cannabinoid receptor 1): 6.21

SMILES: CCN(CC)c1ccc(CN(Cc2ccco2)S(=O)(=O)c2ccc(C(C)C)cc2)cc1
- Ratio Ki (Homo sapiens): 42
- pKi (Cannabinoid receptor 2 [1]): 7.51
- pKi (Cannabinoid receptor 1): 5.89

SMILES: CCN(CC)c1ccc(CN(Cc2ccccc2)S(=O)(=O)c2ccc(F)cc2)cc1
- Ratio Ki (Homo sapiens): 9
- pKi (Cannabinoid receptor 2 [1]): 6.99
- pKi (Cannabinoid receptor 1): 6.03

SMILES: CCN(CC)c1ccc(CN(C2CCCCC2)S(=O)(=O)c2ccc(OC)cc2)cc1
- Ratio Ki (Homo sapiens): 9
- pKi (Cannabinoid receptor 2 [1]): 7.12
- pKi (Cannabinoid receptor 1): 6.18

SMILES: CCN(CC)c1ccc(CN(C2CCCCC2)S(=O)(=O)c2ccc(C)cc2)cc1
- Ratio Ki (Homo sapiens): 12
- pKi (Cannabinoid receptor 2 [1]): 7.74
- pKi (Cannabinoid receptor 1): 6.68

SMILES: CCN(CC)c1ccc(CN(Cc2ccc(Cl)cc2)S(=O)(=O)c2ccc(C)cc2)cc1
- pKi (Cannabinoid receptor 2 [1]): 6.68

SMILES: CCN(CC)c1ccc(CN(Cc2ccco2)S(=O)(=O)c2ccc(OC)cc2)cc1
- Ratio Ki (Homo sapiens): 42
- pKi (Cannabinoid receptor 2 [1]): 7.70
- pKi (Cannabinoid receptor 1): 6.08

SMILES: CCN(CC)c1ccc(CN(Cc2ccccc2)S(=O)(=O)c2ccc(NC(C)=O)cc2)cc1
- pKi (Cannabinoid receptor 2 [1]): 6.33

SMILES: CCN(CC)c1ccc(CN(Cc2ccccc2)S(=O)(=O)c2ccc(-c3ccccc3)cc2)cc1
- pKi (Cannabinoid receptor 2 [1]): 6.78

SMILES: CCN(CC)c1ccc(CN(CC2CCCCC2)S(=O)(=O)c2ccc(C)cc2)cc1
- Ratio Ki (Homo sapiens): 16
- pKi (Cannabinoid receptor 2 [1]): 7.47
- pKi (Cannabinoid receptor 1): 6.25

SMILES: CCN(CC)c1ccc(CN(Cc2ccc(Cl)c(Cl)c2)S(=O)(=O)c2ccc(C)cc2)cc1
- pKi (Cannabinoid receptor 2 [1]): 6.41

SMILES: CCCCc1ccc(CN(Cc2ccccc2)S(=O)(=O)c2ccc(C)cc2)cc1
- pKi (Cannabinoid receptor 2 [1]): 6.55

SMILES: CCN(CC)c1ccc(CN(Cc2ccco2)S(=O)(=O)c2ccc(C)cc2)cc1
- Ratio Ki (Homo sapiens): 60
- pKi (Cannabinoid receptor 2 [1]): 8.02
- pKi (Cannabinoid receptor 1): 6.24

SMILES: CCN(CC)c1ccc(CN(Cc2ccccc2)S(=O)(=O)c2ccc(C)cc2)cc1
- Ratio Ki (Homo sapiens): 43
- pKi (Cannabinoid receptor 2 [1]): 7.28
- pKi (Cannabinoid receptor 1): 5.64

SMILES: C=CCc1ccc(CN(Cc2ccccc2)S(=O)(=O)c2ccc(C)cc2)cc1
- pKi (Cannabinoid receptor 2 [1]): 6.89

SMILES: CCN(CC)c1ccc(CN(C2CCCC2)S(=O)(=O)c2ccc(C)cc2)cc1
- Ratio Ki (Homo sapiens): 14
- pKi (Cannabinoid receptor 2 [1]): 7.44
- pKi (Cannabinoid receptor 1): 6.30

SMILES: CCN(CC)c1ccc(CN(Cc2ccccc2)S(=O)(=O)c2ccccc2)cc1
- pKi (Cannabinoid receptor 2 [1]): 6.77

SMILES: CCN(CC)c1ccc(CN(Cc2ccccc2)S(=O)(=O)c2ccc(OC(C)C)cc2)cc1
- pKi (Cannabinoid receptor 2 [1]): 7.03

SMILES: CCN(CC)c1ccc(CN(c2ccccc2)S(=O)(=O)c2ccc(OC)cc2)cc1
- Activity (Mus musculus): Active
- Ratio Ki (Homo sapiens): 92
- pEC50 (Cannabinoid receptor 2 [5]): 8.60
- pKi (Cannabinoid receptor 2 [1]): 8.27
- pKi (Cannabinoid receptor 1): 6.30

SMILES: CCN(CC)c1ccc(CN(Cc2ccccc2)S(=O)(=O)c2ccc(OC)cc2)cc1
- Ratio Ki (Homo sapiens): 15
- pKi (Cannabinoid receptor 2 [1]): 7.34
- pKi (Cannabinoid receptor 1): 6.16

SMILES: Cc1ccc(S(=O)(=O)N(Cc2ccccc2)Cc2ccc(N(C)C)cc2)cc1
- pKi (Cannabinoid receptor 2 [1]): 6.17

SMILES: C=CCN(Cc1ccc(N(CC)CC)cc1)S(=O)(=O)c1ccc(C)cc1
- Ratio Ki (Homo sapiens): 19
- pKi (Cannabinoid receptor 2 [1]): 7.18
- pKi (Cannabinoid receptor 1): 5.90

SMILES: CCN(CC)c1ccc(CNS(=O)(=O)c2ccc(C)cc2)cc1
- pKi (Cannabinoid receptor 2 [1]): 5.44

SMILES: Cc1ccc(S(=O)(=O)N(Cc2ccccc2)Cc2ccc(N(CCCl)CCCl)cc2)cc1
- pKi (Cannabinoid receptor 2 [1]): 6.78

SMILES: CCN(CC)c1ccc(CN(C2CCCCC2)S(=O)(=O)c2ccc(C(C)C)cc2)cc1
- Ratio Ki (Homo sapiens): 25
- pKi (Cannabinoid receptor 2 [1]): 7.26
- pKi (Cannabinoid receptor 1): 5.85

SMILES: CCN(CC)c1ccc(CN(Cc2ccccc2)S(=O)(=O)c2ccc(OC(F)(F)F)cc2)cc1
- pKi (Cannabinoid receptor 2 [1]): 6.24

SMILES: Cc1ccc(S(=O)(=O)N(Cc2ccccc2)Cc2ccc(OC(C)C)cc2)cc1
- pKi (Cannabinoid receptor 2 [1]): 6.76
